Assay outcomes as filed in PubChem.
pPAFAH inh: pPAFAH (human) enzyme inhibition. Q13093. recombinant pPAFAH, FP-rhodamine probe fluorescence polarization. inhibition, % at 3.39 µM. 1.5% of 330,000 active. AID 463082;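 active = inhibition above the mean inhibition across the screen plus 3 SD, cut at about 25% in these data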;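 note: inhibitors block binding of the rhodamine activity-based probe so polarization drops; 0% = enzyme with DMSO and 100% = wells lacking pPAFAH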
PAFAH2 FP inh: PAFAH2 (human) inhibition; Q99487; recombinant PAFAH2, FP-rhodamine activity probe, fluorescence polarization; inhibition, % at 3.39 µM; 0.99% of 340,000 active; AID 492956;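 active = inhibition above the mean over all tested compounds plus 3 SD, cut at about 30% in these data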;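 note: inhibitors block probe labeling of enzyme so polarization drops; 0% = enzyme with DMSO and 100% = wells lacking PAFAH2 protein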
PREPL inh: inhibitors of human prolyl oligopeptidase-like enzyme PREPL; recombinant PREPL, fluorescence polarization activity-based probe; inhibition, % at 5.96 µM; 0.68% of 320,000 active; in the data active = inhibition above about 43%;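 note: 0% = enzyme with DMSO and 100% = wells lacking enzyme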
PAFAH1B2 FP inh: blocks human PAF acetylhydrolase 1b catalytic subunit 2; P68402; recombinant PAFAH1B2, FP-rhodamine activity probe, fluorescence polarization; inhibition, % at 3.39 µM; 1.2% of 340,000 active; AID 492953;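 active = inhibition above the mean of all tested compounds plus 3 SD, cut at about 24% in these data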;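 note: 0% = enzyme with DMSO and 100% = wells lacking PAFAH1B2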
Target sequence (P68402 whole entry, looked up): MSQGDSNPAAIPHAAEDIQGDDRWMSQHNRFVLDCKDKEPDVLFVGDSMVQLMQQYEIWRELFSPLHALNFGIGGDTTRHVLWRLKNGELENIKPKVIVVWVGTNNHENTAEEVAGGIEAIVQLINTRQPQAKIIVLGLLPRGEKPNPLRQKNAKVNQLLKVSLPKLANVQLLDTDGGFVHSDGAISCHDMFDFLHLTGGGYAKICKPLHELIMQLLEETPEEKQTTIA
PAFAH1B3 inh: PAFAH1B3 (human) inhibition; recombinant PAFAH1B3, FP-rhodamine probe, fluorescence polarization; inhibition, % at 3.39 µM; AID 492972; 0.28% of 340,000 active;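 active = inhibition above the screen-wide average of all tested compounds plus 3 SD, cut at about 25% in these data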;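 note: 0% = enzyme with DMSO only and 100% = wells lacking PAFAH1B3 protein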
Target sequence (Q15102 whole entry, looked up): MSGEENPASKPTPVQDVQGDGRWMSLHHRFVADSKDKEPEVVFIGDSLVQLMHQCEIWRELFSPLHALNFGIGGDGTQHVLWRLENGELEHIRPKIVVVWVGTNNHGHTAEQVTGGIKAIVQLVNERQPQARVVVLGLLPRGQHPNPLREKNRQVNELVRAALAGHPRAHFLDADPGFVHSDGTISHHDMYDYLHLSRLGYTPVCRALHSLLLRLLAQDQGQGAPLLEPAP
Apaf-1 inh: blocks human Apaf-1 apoptosome activity | reconstituted apoptosome caspase-3 activity, DEVD-Rh110 fluorescence | AID 489030 | inhibition, % at 20 µM | 0.71% of 330,000 active; active = inhibition of at least 40% at 20 µM;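 note: plate controls were DMSO wells for no effect and DEVD-CHO caspase inhibitor wells for full effect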
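Medium: Hepes buffer, pH 7.5 / System: biochemical Apaf-1 apoptosome reconstitution / Measured by: Rh110 fluorescence, excitation 480 nm, emission 540 nm / Times: compound with Apaf-1, dATP, procaspase-3 30 min, then 50 min reaction, room temperature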
Active calls of the source: *; . = not tested or not shown. Sampled rows, rich in hits. Any-hit rate of the full collection: about 3.5%.

SMILES | pPAFAH inh | PAFAH2 FP inh | PREPL inh | PAFAH1B2 FP inh | PAFAH1B3 inh | Apaf-1 inh
CC(C)c1ccc(C(C)NCCS(=O)(=O)c2ccc(Cl)cc2)cc1 (centres undefined) | 1 | 5 | 3 | 34* | 6 | 22
COc1ccc(/C=N/NC2=NS(=O)(=O)c3ccccc32)cc1 | 6 | -8 | -3 | 3 | 12 | -2
NC(=S)N/N=C/c1cccc(O)c1O | 32* | 0 | 8 | 7 | 1 | 10
CC(=O)NCc1ccc(-c2nc3ccccc3s2)cc1 | 6 | 4 | -5 | 0 | 3 | -5
COc1ccc(NC(=O)C2CCC2)cc1S(=O)(=O)Nc1cc(C)ccc1Br | 29* | 0 | -1 | 5 | 6 | 26
Cc1ccc(-n2ncc3c2CC(C)(C)CC3NC(=O)CCn2cncn2)cc1 (centres undefined) | . | 6 | . | -1 | 8 | 1
CN(C)c1ccc(N/C=C/C(=O)c2ccc(F)cc2)cc1 | 31* | 7 | 24 | 2 | 1 | -8
Nc1nc(SCC(=O)C23CC4CC(CC(C4)C2)C3)n[nH]1 | 3 | 0 | 15 | 27* | -2 | 4
O=C(c1cc(-c2ccco2)on1)N1CCCc2ccccc21 | 25* | 6 | 0 | 2 | -1 | 0
CCN1CCN(Cc2cc(=O)oc3cc4c(cc23)CCC4)CC1 | 2 | -2 | 16 | 2 | -6 | 8
CC(=O)Nc1ccc(NC(=O)Nc2cccc(Cl)c2)cc1 | 7 | 1 | 11 | 0 | -4 | 0
Cc1c(C)c2ccc(O)c(CN3CCCC3)c2oc1=O | 1 | -1 | 9 | 2 | 1 | 7
Cc1cc(Oc2cnn(C(C)(C)C)c(=O)c2Cl)cc(C(C)C)c1 | 8 | -3 | 0 | 3 | 10 | 23
O=S(=O)(c1ccc(Br)cc1)N1CCC2(CC1)OCCO2 | -2 | 8 | 0 | 27* | 7 | 15
Cc1onc(-c2ccc(Cl)cc2)c1-c1ccnc(SCC(=O)Nc2ccc(C(C)C)cc2)n1 | 0 | -17 | 5 | 30* | -13 | 7
CC1CN(c2ccc(Cl)nn2)CC(C)O1 (centres undefined) | -11 | 0 | 11 | 3 | 3 | 5
COc1ccc(NC(=O)COC(=O)CCC2CCCCC2)cc1 | 32* | 32* | 6 | 12 | 4 | 4
CC(CS(=O)(=O)c1ccc2c(c1)NC(=O)CS2)C(=O)N1CCN(c2cccc(Cl)c2)CC1 (centres undefined) | 25* | -2 | 31 | -1 | 0 | -262
O=C(NNC(=O)C1CCCCC1)c1ccco1 | 0 | 4 | -1 | 1 | 4 | 0
Cc1ccc(-n2nnnc2SCC(=O)c2c(N)n(C3CC3)c(=O)[nH]c2=O)c(C)c1 | 2 | 1 | 4 | 5 | 0 | -2
COC(=O)CCCC(=O)N1CCCC(CCC(=O)NCc2ccc(F)c(F)c2)C1 (centres undefined) | 5 | -1 | 4 | 0 | 15 | 0
COc1ccc(N2CCN(C(=O)CCNC(=O)c3ccc(C(C)(C)C)cc3)CC2)cc1 | 9 | 1 | 16 | 64* | -2 | 9
Nc1ccc(C(=O)N/N=C/c2cn(Cc3ccc(F)cc3)c3ccccc23)cc1 | . | 2 | . | 3 | 15 | 4
COc1ccc(NS(=O)(=O)c2ccc(NC(=O)c3ccccn3)cc2)cc1 | 6 | 5 | -3 | 0 | 1 | -6
COc1cc(C2Nc3ccc4ncccc4c3C3=C2C(=O)CCC3)cc(OC)c1O (centres undefined) | 7 | 3 | 16 | 0 | 8 | 3
